High-throughput results (PubChem BioAssay)
COUP-TFII inh: NR2F2 transcriptional activity inhibitors, primary screen, cell-based, luciferase reporter, HEK293T, luminescence. COUP transcription factor 2 (Homo sapiens), P24468. HEK293T NGFI-A luciferase reporter. inhibition, % at 8.6 µM. 0.7% of 370,000 active;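 active = inhibition above a per-plate cutoff, mean inhibition of test wells between control levels plus 3 SD, cut at about 38% in these data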;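 also: cells cotransfected with COUP-TFII expression vector driving the NGFI-A reporter; 0% = median of COUP-TF2 test wells and 100% = reporter-only cells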
Target sequence (P24468 whole entry, looked up): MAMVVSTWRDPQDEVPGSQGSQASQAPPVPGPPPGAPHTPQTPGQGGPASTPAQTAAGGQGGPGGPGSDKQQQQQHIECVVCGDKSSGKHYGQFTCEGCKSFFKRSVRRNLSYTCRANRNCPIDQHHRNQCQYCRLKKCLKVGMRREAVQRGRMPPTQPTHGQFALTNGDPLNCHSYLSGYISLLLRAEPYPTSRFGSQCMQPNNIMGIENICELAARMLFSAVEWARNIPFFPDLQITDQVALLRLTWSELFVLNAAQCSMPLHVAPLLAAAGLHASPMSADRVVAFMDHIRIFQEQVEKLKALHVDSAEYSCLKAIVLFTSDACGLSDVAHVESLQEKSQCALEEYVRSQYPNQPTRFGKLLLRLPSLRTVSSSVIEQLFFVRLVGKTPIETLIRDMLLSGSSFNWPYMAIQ
SMARCA2 act: SMARCA2 (BRM) function activators, primary screen, cell-based, luminescence, high throughput. MG213 cells, MMTV-luciferase reporter, dexamethasone, overnight. activation, % at 9.1 µM. 1% of 370,000 active; in the data active = activation above about 7.8%;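 also: 0% = vehicle wells and 100% = reference activator wells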
NR2E3 ag-1: NR2E3 agonists in two-hybrid cells, primary screen, cell-based, luminescence, CHO-S, Gal4-NCOR/VP16-NR2E3; inhibition of corepressor binding, % at 3.98 µM; 0.35% of 360,000 active; luciferase;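 active = inhibition above the mean of all tested compounds plus 3 SD, cut at about 70% in these data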;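 also: 0% = DMSO with NR2E3 transfected cells and 100% = cells lacking NR2E3 construct; higher means lower luciferase signal from less NR2E3 corepressor binding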
NR2E3 ag-2: inhibitors of NR2E3-RetCOR corepressor binding, primary screen, NR2E3 agonist project, biochemical, TR-FRET, GST-NR2E3, biotin-RetCOR; AID 2300, 2010; 1536-well; inhibition of corepressor binding, % at 4.78 µM; 0.12% of 320,000 active;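 active = percent inhibition above the cutoff of mean plus 3 SD of all tested compounds, set per screening campaign, cut at about 20% in these data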;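 also: 0% = DMSO wells and 100% = biotin wells as full block of FRET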
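Test system: GST-NR2E3 and biotin-RetCOR proteins | Quantity: 1.35 nM GST-tagged NR2E3 final | Medium: Tris pH 7.5 | Also added: 7 nM biotin-RetCOR | Dosing: Compound at 4.8 µM, single dose | Timing: 5 h at 4 °C | Detection: Time-resolved FRET | Read-out basis: Percent inhibition | Benchmarks: Biotin wells as high control, 0.6% DMSO wells as low control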
GalR3 antag: GalR3 antagonists in HEK293 cells, primary screen, cell-based, fluorescence readout | Galanin receptor type 3 (Homo sapiens), O60755 | HEK293 GalR3-CNG cAMP membrane potential fluorescence; galR3 body fused to GalR1 C-terminus | inhibition, % at 3 µM | 0.44% of 360,000 active | AID 651719, 2012;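 active = inhibition above the screen-wide average plus 3 SD, cut at about 13% in these data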;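 also: forskolin and galanin both at EC90 stimulate the cells; cAMP rise reported by CNG channel membrane potential dye signal; 0% = forskolin plus galanin with DMSO and 100% = forskolin alone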
GalR3 conf: GalR3 antagonist hit confirmation, cell-based, fluorescence, triplicate | shares compounds with GalR3 antag | HEK293 GalR3 CNG cAMP biosensor, membrane potential fluorescence; galR3 fused to GalR1 carboxy tail; challenged with forskolin and galanin at EC90 | inhibition, % at 3 µM | 59% of 1,600 active;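 active = inhibition above the primary screen's cutoff, the mean inhibition of all screened compounds plus 3 SD, cut at about 13% in these data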;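 also: 0% = forskolin plus galanin and 100% = forskolin alone with DMSO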
HEK-CNG parental: nonspecific cAMP agonists in parental HEK-CNG cells, counter-screen for GalR3 antagonist project, cell-based, fluorescence, high throughput; HEK293-CNG parental cells, cAMP membrane potential fluorescence; normalised: DMSO wells 0%, forskolin wells 100%; AID 652268, 2013; 10% of 1,600 active; shares compounds with GalR3 antag; activation, % at 3 µM; in the data active = activation above about 1.3%
* = called active by the depositor; ! = repeats disagree. Rows were chosen to be rich in hits. Some 2.2% of all compounds tested hit in one or more screens of this group.

For CC(=O)c1c(C)[nH]c(C(=O)OCC(=O)Nc2cc(Cl)ccc2[N+](=O)[O-])c1C the results were COUP-TFII inh -12, SMARCA2 act -4, NR2E3 ag-1 -11, NR2E3 ag-2 3, GalR3 antag 93*, GalR3 conf 50* and HEK-CNG parental -1.
Screening COC(=O)C(C)Sc1nc2c(c(=O)[nH]c(=O)n2C)n1CCC(C)C (centres undefined) returned COUP-TFII inh -21, SMARCA2 act 2, NR2E3 ag-1 -8, NR2E3 ag-2 -1, GalR3 antag 55*, GalR3 conf 13* and HEK-CNG parental 1.
CCCCN1CCN(C(=O)C2CCCN(C(=O)c3ccc4c(c3)NC(=O)CS4)C2)CC1 (centres undefined) was read as COUP-TFII inh -21 and SMARCA2 act 2.
Screening COc1ccc(NC(=O)c2ccc(CNc3c(NC4CCCCC4)c(=O)c3=O)cc2)c(OC)c1 returned COUP-TFII inh -3, SMARCA2 act 2, NR2E3 ag-1 -33, NR2E3 ag-2 3, GalR3 antag 14*!, GalR3 conf 4 and HEK-CNG parental 0.
Screening N#Cc1cccc(NC(=O)OC2CC3CC2[C@H]2CCCCN2C3)c1 (some centres undefined) returned COUP-TFII inh -16 and SMARCA2 act -3.
Cc1cccc(C(=O)N[C@@H]2CC[C@@]34CCCN3C(=O)CCC[C@H]4[C@H]2C)c1 was read as COUP-TFII inh -11.
`O=C(c1ccc(Cl)c(S(=O)(=O)N2CCCCCC2)c1)N1CCCCC1` gave COUP-TFII inh 11, SMARCA2 act -1, NR2E3 ag-1 -15, NR2E3 ag-2 -1 and GalR3 antag -2.
COc1ccc(-n2c(N)cc(=O)[nH]c2=O)cc1 was read as NR2E3 ag-2 1.
`O=C(N/N=C(\c1ccccc1)c1cccnc1)c1cccc(F)c1` gave COUP-TFII inh -23, SMARCA2 act -1, NR2E3 ag-1 32, NR2E3 ag-2 2, GalR3 antag 42*, GalR3 conf 38* and HEK-CNG parental 0.
For CN(C)S(=O)(=O)c1ccc(Cl)c(C(=O)NCCNC(=O)c2cc(S(=O)(=O)N(C)C)ccc2Cl)c1 the results were COUP-TFII inh -5, SMARCA2 act -3, NR2E3 ag-1 4, NR2E3 ag-2 1, GalR3 antag 13*, GalR3 conf 8 and HEK-CNG parental 0.
For COCCNC(=S)N1C[C@H]2CON(C)[C@H]2C[C@H]1c1ccccc1Br the results were COUP-TFII inh 7, SMARCA2 act -5 and GalR3 antag 1.
`Cc1ccccc1NC(=O)c1cc(S(=O)(=O)N2CCOCC2)ccc1F` gave COUP-TFII inh -7, SMARCA2 act 3, NR2E3 ag-1 -3, NR2E3 ag-2 -1, GalR3 antag 14*, GalR3 conf 2 and HEK-CNG parental 0.
CCOC(=O)CCN(c1ccccc1)S(=O)(=O)c1ccc(-c2ccc(=O)[nH]n2)s1 was read as COUP-TFII inh -4, SMARCA2 act 0, NR2E3 ag-1 14, NR2E3 ag-2 1, GalR3 antag 33*, GalR3 conf 57* and HEK-CNG parental 0.
`CCCn1c2ccccc2c2nnc(SCc3[nH]c(=O)[nH]c3C(=O)CCCCC(=O)OCC)nc21` gave COUP-TFII inh 18, SMARCA2 act -1, NR2E3 ag-1 -10, NR2E3 ag-2 -28, GalR3 antag 17*, GalR3 conf 12 and HEK-CNG parental 1.
`CCOc1cc(/C=N/NC(N)=O)cc(Br)c1OCC(=O)Nc1ccccc1C` gave COUP-TFII inh -4, SMARCA2 act 0, NR2E3 ag-1 -22, NR2E3 ag-2 3, GalR3 antag 69*, GalR3 conf 40* and HEK-CNG parental 0.
For CCOC(=O)CC[C@H]1CC[C@]2(CCCN(S(C)(=O)=O)C2)O1 the results were COUP-TFII inh -16 and SMARCA2 act 2.
COc1cccc(Cn2c(NCc3ccccn3)nc3c2c(=O)n(C)c(=O)n3C)c1 was read as COUP-TFII inh -1, SMARCA2 act 0, GalR3 antag 14*, GalR3 conf 10 and HEK-CNG parental 0.
CCOC(=O)[C@]12CCCC=C1N(Cc1ccc(OC)cc1)C(=O)[C@@H]2CC(=O)N1CCCC1 was read as COUP-TFII inh 7 and SMARCA2 act -2.
`OCc1c(Cl)nc2ccccn12` gave COUP-TFII inh -17, SMARCA2 act -7, NR2E3 ag-1 -8, NR2E3 ag-2 4, GalR3 antag 14*, GalR3 conf 12 and HEK-CNG parental 0.
`Cc1cccc(C(=O)NNC(=S)NC(=O)c2ccccc2)c1` gave COUP-TFII inh -5, SMARCA2 act -4, NR2E3 ag-1 11, NR2E3 ag-2 -1 and GalR3 antag -4.
Screening O=S(=O)(c1ccc(F)cc1)N1CCC(c2nc3ccccc3o2)CC1 returned COUP-TFII inh 27 and SMARCA2 act -7.
Screening COc1cc(NC(=O)COc2cccc(C)c2C)ccc1NC(=O)c1ccco1 returned COUP-TFII inh 3, SMARCA2 act -5, NR2E3 ag-1 -1, NR2E3 ag-2 0, GalR3 antag 14*, GalR3 conf 6 and HEK-CNG parental 1.
Screening Cc1cc(=O)[nH]c(N/N=C/c2c(C)nn(-c3ccccc3)c2Cl)n1 returned COUP-TFII inh -9, SMARCA2 act -3, NR2E3 ag-1 8, NR2E3 ag-2 -2 and GalR3 antag 4.
CC(C)CCN(C)C1CCN(C(=O)Nc2ccc(Cl)cc2)CC1 was read as COUP-TFII inh -10 and SMARCA2 act 0.
`COCCCNC(=O)c1cc2cc(Br)ccc2oc1=O` gave COUP-TFII inh 19, SMARCA2 act 1, NR2E3 ag-1 -23, NR2E3 ag-2 -4, GalR3 antag 34*, GalR3 conf 0 and HEK-CNG parental 0.
Screening NNC(=O)c1cc2c(N3CCC(Cc4ccccc4)CC3)ncnc2s1 returned COUP-TFII inh 12, SMARCA2 act -3, NR2E3 ag-1 3, NR2E3 ag-2 2, GalR3 antag 29*, GalR3 conf 21* and HEK-CNG parental 1.
